Results as given in publication PMC8301581 (Clinical and Translational Science, 2021).
Structures can show the parent of a compound that is named as a salt.

Assays:
CEM = assay type: cell-based, human; details: CEM ALL cell line; α greater than zero = synergy, less than zero = antagonism
Procedure, shortened: (§1)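 Cells were grown in RPMI-1640 with 2 mM glutamine and 10% FBS at 37°C, 5% CO₂, and were STR-authenticated and mycoplasma-negative. Mid-log-phase cells were exposed to serial dilutions of the drugs, alone or combined, then read by a modified MTT assay after 3 days. Interaction α (positive = synergy, negative = antagonism) was estimated by modified response surface modeling relative to additivity.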

[1] = system: phospho‐histone H3 (Ser10); test: Western blot of phospho‐histone H3; assay type: cell-based, human; details: CEM, vincristine 2 nM for 24 h with increasing concentrations of DIP
[2] = system: phospho‐histone H3 (Ser10); test: Western blot of phospho‐histone H3; assay type: cell-based, human; details: NALM6, vincristine 2 nM for 24 h with increasing concentrations of DIP
[3] = clinical studies; cited from earlier work
C57BL/6 J mice = test: Mouse neurotoxicity assessment: mechanical allodynia; assay type: in vivo
hiPSC‐derived neurons [4] = assay type: cell-based, human; details: negative α = antagonism
Procedure, shortened: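 After drug treatment, hiPSC-derived neurons were stained with 5 µg/ml Hoechst 33342 and 10 µg/ml Calcein AM for 10 min at room temperature. Cells were imaged at 10×, with at least 1000 cells per condition in each of five independent experiments. Per-cell values were collected for total neurite outgrowth, number of processes and number of branches. Combination α came from response surface modeling against an additive model.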

SORORIN [5] = test: Western blot of SORORIN protein level; assay type: cell-based, human; details: CEM, G2 synchronized cells, highest concentration of DIP 10 µM
SORORIN [6] = test: Western blot of SORORIN protein level; assay type: cell-based, human; details: NALM6, G2 synchronized cells, highest concentration of DIP 10 µM
NALM6 = assay type: cell-based, human; details: NALM6 ALL cell line; α greater than zero = synergy, less than zero = antagonism
Procedure, shortened: as §1

[7] = In vivo pharmacokinetic studies in mice; details: for total plasma concentrations: mice, VCR 0.1 mg/kg intraperitoneal and DIP 200 mg/kg p.o.; for clearance: male, C57BL/6, mouse, plasma, intraperitoneal
hiPSC‐derived neurons [8] = assay type: cell-based, human; details: 72 h, negative α = antagonism
Procedure, shortened: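 Human iPSC-derived peripheral neurons (>90% pure; βIII-tubulin, MAP-2, peripherin and vGLUT2 positive; three lots) were kept per the supplier's protocol. Viability was read as ATP by CellTiter-Glo 2.0 at 72 h after drug treatment. Combination responses were fitted by modified response surface modeling. α is the interaction term versus the additive model: positive means synergy, negative means antagonism.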

CEM leukemia cells = test: Survival of NSG mice inoculated with human CEM leukemia cells; assay type: in vivo; details: once a week, 0.3mg/kg vincristine, p value <0.001
[9] = cited from earlier work

Structure (SMILES)	CEM α (drug‐drug interaction between vincristine and second drug) (CEM)	phospho‐histone H3 (Ser10) levels [1]	phospho‐histone H3 (Ser10) levels [2]	plasma concentrations reported clinically [3]	paw withdrawal response, DIP administered with VCR versus VCR alone (C57BL/6 J mice; mice, DIP oral gavage with VCR intraperitoneal, day 1 to day 10)	Branches α (drug‐drug interaction between vincristine and second drug) (hiPSC‐derived neurons [4])	Outgrowth α (drug‐drug interaction between vincristine and second drug) (hiPSC‐derived neurons [4])	Processes α (drug‐drug interaction between vincristine and second drug) (hiPSC‐derived neurons [4])	SORORIN protein levels (SORORIN [5])	SORORIN protein levels (SORORIN [6])	NALM6 α (drug‐drug interaction between vincristine and second drug) (NALM6)	total plasma concentrations [7]	Viability α (drug‐drug interaction between vincristine and second drug) (hiPSC‐derived neurons [8])	survival of mice, VCR and vehicle versus controls (CEM leukemia cells)	paw withdrawal responses (C57BL/6 J mice; mice receiving VCR alone)	plasma protein binding [9]	clearance [7]	clearance ([7]; 0.1 mg/kg)
OCCN(CCO)c1nc(N2CCCCC2)c2nc(N(CCO)CCO)nc(N3CCCCC3)c2n1 [Dipyridamole]	11.6	dose‐dependent increase	dose‐dependent increase	≤ 6000 ng/mL	significantly lowered	−3.43	−1.98	−1.75	lowest level of SORORIN protein	lowest level of SORORIN protein	4.45	≤ 5000 ng/mL	−3.7					
OCCOCCN1CCN(C2=Nc3ccccc3Sc3ccccc32)CC1 [Quetiapine fumarate]	0.787					−2.29	−1.67	−1.25			2.33		−0.007					
CCOC(=O)c1ccc(C#Cc2ccc3c(c2)C(C)(C)CCS3)nc1 [Tazarotene]	0.945					−1.16	−1.63	−1.59			1.42		−0.72					
CC[C@]1(O)C[C@H]2CN(CCc3c([nH]c4ccccc34)[C@@](C(=O)OC)(c3cc4c(cc3OC)N(C=O)[C@H]3[C@@](O)(C(=O)OC)[C@H](OC(C)=O)[C@]5(CC)C=CCN6CC[C@]43[C@@H]65)C2)C1 [VCR, Vincristine]				up to 31.2 ng/ml								up to 10 ng/ml		significantly prolonged survival	significant increase	around 75%	81.3 mL/min/kg	99.3 mL/min/kg
